Data on 1 compound can be found in ChEMBL document CHEMBL4706672 (J Med Chem, 2021).

Calls of active or inactive are those of the source. No cut-off for these calls is given here.

The test system of one assay is MIA PaCa-2. Put plainly: Antiproliferative activity against human MIA PaCa-2 cells assessed as reduction in cell viability incubated for 3 days by MTT assay. Conditions: MIA PaCa-2, 72 h. Type of assay: functional, cell-based. The procedure, abridged: (§1)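 MTT assay. Cells were seeded at 3000–6000/well and incubated overnight, then exposed to compound or DMSO vehicle for 3 days in RPMI-1640 or DMEM with 10% FBS at 37 °C, 5% CO2. MTT (3 mg/ml) was added for 3 h at 37 °C, formazan was dissolved in DMSO and absorbance read at 570 nm. IC50 from three independent experiments, mean ± SD.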
A general note: Formazan colour is commonly taken as a measure of viable cells.

The subject of assay [1] is BXPC-3. In words: Antiproliferative activity against human BxPC-3 cells assessed as reduction in cell viability incubated for 3 days by MTT assay. The class given is functional, cell-based. Conditions: BXPC-3, 72 h.
A further assay has as its system OVCAR-3. Put plainly: Antiproliferative activity against human OVCAR-3 cells assessed as reduction in cell viability incubated for 3 days by MTT assay. The class given is functional, cell-based. Conditions: OVCAR-3, 72 h. Put shortly:
as §1

Assay [2] in a line: Selectivity index, ratio of IC50 for antiproliferative activity against STAT3 knockout human OVCAR-3 cells to IC50 for wild type human OVCAR-3 cells. Type of assay: functional.
The target in assay [3] is T1, Protein cereblon/Signal transducer and activator of transcription 3 (Homo sapiens, UniProt P40763+Q96SW2). In words: Protac activity at CRBN/STAT3 in human OVCAR-3 cells assessed as depletion of STAT3 at 2 to 20 uM after 12 hrs by western blot analysis. The class given is cell-based. To be noted: dose 2-20 µM. For orientation: Immunoblotting shows a protein as a band on a membrane.

For assay [4], the target named is T1, Protein cereblon/Signal transducer and activator of transcription 3. Put plainly: Protac activity at CRBN/STAT3 in human OVCAR-3 cells assessed as decrease in STAT3 phosphorylation at 2 to 20 uM after 6 hrs by western blot analysis. Type of assay: cell-based. To be noted: dose 2-20 µM.
Assay [5] shares this target. In words: Protac activity at CRBN/STAT3 in human OVCAR-3 cells assessed as decrease in STAT3 expression at 2 to 10 uM incubated for 24 hrs in presence of proteasome inhibitor MG132 by western blot analysis. Type of assay: cell-based. Conditions: dose 2-10 µM.
The target is the same in assay [6]. Put plainly: Protac activity at CRBN/STAT3 in human OVCAR-3 cells assessed as induction of STAT3 degradation at 1 to 20 uM incubated for 12 hrs in presence of competitive CRBN ligand pomalidomide by western blot analysis. Type of assay: cell-based. Conditions: dose 1-20 µM.
The target of assay [7] is Protein cereblon/Signal transducer and activator of transcription 1-alpha/beta (Homo sapiens) (UniProt P42224+Q96SW2). Put plainly: Protac activity at CRBN/STAT1 in human OVCAR-3 cells assessed as decrease in STAT1 expression levels at 2 to 20 uM after 12 hrs by western blot analysis. Type of assay: cell-based. Conditions: dose 2-20 µM.
Assay [8] concerns the target T1, Protein cereblon/Signal transducer and activator of transcription 3. In words: Protac activity at CRBN/STAT3 in human BxPC-3 cells assessed as decrease in STAT3 expression level after 12 hrs by western blot analysis. Type of assay: cell-based.
Assay [9] shares this target. In words: Protac activity at CRBN/STAT3 in human BxPC-3 cells assessed as induction of STAT3 degradation at 1 to 5 uM after 12 hrs in presence of proteasome inhibitor bortezomib by western blot analysis. The class given is cell-based. To be noted: dose 1-5 µM.
In assay [10] the test system is BXPC-3. In words: Reduction in NQO1 levels in human BxPC-3 cells at 1 to 10 uM incubated for 16 hrs by western blot analysis. To be noted: dose 1-10 µM. Type of assay: functional, cell-based. The procedure, abridged: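 BxPC-3 cells seeded at 500 × 10^3 per well in 6-well plates, treated 16 h. Sonication lysis at 4 °C in Tris/NaCl/Triton/SDS buffer pH 7.4 with protease and phosphatase inhibitors, BCA protein assay, SDS-PAGE, PVDF transfer. Probed for STAT3, pSTAT3 and NQO1 with GAPDH loading control; fluorescent secondary detection.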

Assay [11] concerns G1 to S phase transition protein 1 homolog GSPT1 (Homo sapiens). Put plainly: Protac activity at CRBN/STAT3 in human BxPC-3 cells assessed as effect on GSPT1 protein expression level at 1 to 10 uM incubated for 16 hrs by western blot analysis. To be noted: dose 1-10 µM.

A word on the IC50: it is the concentration needed to halve the response being measured. As for `O=C1CCC(N2C(=O)c3cccc(NCCOCCOCCNC(=O)c4cc5c(o4)C(=O)c4ccccc4C5=O)c3C2=O)C(=O)N1` (stereo not drawn), the IC50 with MIA PaCa-2 was 1.3 µM; in the assay on BXPC-3 [1], 4.3 µM; with OVCAR-3, 0.3 µM. Besides, the “Ratio IC50” value in assay [2] was >6. Also, the result in assay [3], in [4], in assay [5], in assay [6], in [7] and in assay [9] was Active. The outcome with BXPC-3 [10] was Active. Also, in assay [8], the DC50 turned out to be 7.8 µM. The result in [11] was inactive.
